Source: ChEMBL document CHEMBL3872252, “New bithiazolyl hydrazones: Novel synthesis, characterization and antitubercular evaluation” (Bioorg Med Chem Lett, 2017)
≈ marks a conversion by molar mass, not a printed value.

How the values were obtained:
[1] = Antitubercular activity against Mycobacterium tuberculosis H37Ra ATCC 25177 dormant stage infected in human THP1 cells measured on day 12 by nitrate reductase assay; type: functional, THP-1; conditions: ATCC 25177, 288 h
[2] = Antitubercular activity against Mycobacterium tuberculosis H37Ra ATCC 25177 active stage infected in human THP1 cells measured on day 8 by nitrate reductase assay; type: functional, THP-1; conditions: ATCC 25177, 192 h
[3] = Antitubercular activity against Mycobacterium tuberculosis H37Ra ATCC 25177 active stage measured on day 8 by XTT reduction menadione based two-fold dilution assay; type: functional; conditions: ATCC 25177, 192 h
Procedure, shortened: (§1)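 M. tuberculosis H37Ra ATCC 25177 was exposed to 0.7–100 μg/mL in two-fold steps (0.7, 1.5, 3.1 … 100). Active stage was read after 8 days and dormant stage after 12 days of incubation. Inhibition was read by XTT reduction menadione assay (XRMA), absorbance 470 nm. MIC90 is the concentration giving ≥90% inhibition (µg/mL).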

[4] = Antitubercular activity against Mycobacterium tuberculosis H37Ra ATCC 25177 dormant stage measured on day 12 by XTT reduction menadione based two-fold dilution assay; type: functional; conditions: ATCC 25177, 288 h; procedure, shortened: as §1
[5] = Antitubercular activity against Mycobacterium bovis BCG ATCC 35743 active stage measured on day 8 by nitrate reductase based two-fold dilution assay; type: functional, Mycobacterium bovis BCG str. ATCC 35743; conditions: Mycobacterium tuberculosis variant bovis BCG, ATCC 35743, 192 h
[6] = Antitubercular activity against Mycobacterium bovis BCG ATCC 35743 dormant stage measured on day 12 by nitrate reductase based two-fold dilution assay; type: functional, Mycobacterium bovis BCG str. ATCC 35743; conditions: Mycobacterium tuberculosis variant bovis BCG, ATCC 35743, 288 h
[7] = Cytotoxicity against human THP1 cells by MTT assay; type: toxicity, cell-based, THP-1
[8] = Cytotoxicity against human MCF7 cells by MTT assay; type: toxicity, cell-based
[9] = Cytotoxicity against human HCT116 cells by MTT assay; type: toxicity, cell-based, HCT-116
[10] = Selectivity index, ratio of GI50 for human MCF7 cells to MIC90 for Mycobacterium tuberculosis H37Ra ATCC 25177 active stage; type: toxicity, cell-based; conditions: read-out: Selectivity Index
Procedure, shortened: (§2)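 Cytotoxicity was measured on human MCF-7, HCT116 and THP-1 cells by MTT assay, with paclitaxel as reference. GI50 is the concentration inhibiting 50% of cell growth. The selectivity index is GI50 for the given cell line divided by MIC90 for the given mycobacterial strain and stage.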

[11] = Selectivity index, ratio of GI50 for human MCF7 cells to MIC90 for Mycobacterium tuberculosis H37Ra ATCC 25177 dormant stage; type: toxicity, cell-based; conditions: read-out: Selectivity Index
Procedure, shortened: (§3)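 Cytotoxicity was measured on human MCF-7, HCT116 and THP-1 cells by MTT assay, with paclitaxel as reference. The selectivity index is GI50 for the given cell line divided by MIC90 for the given mycobacterial strain and stage.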

[12] = Selectivity index, ratio of GI50 for human MCF7 cells to MIC90 for Mycobacterium bovis BCG ATCC 35743 active stage; type: toxicity, cell-based; conditions: read-out: Selectivity Index; procedure, shortened: as §2
[13] = Selectivity index, ratio of GI50 for human MCF7 cells to MIC90 for Mycobacterium bovis BCG ATCC 35743 dormant stage; type: toxicity, cell-based; conditions: read-out: Selectivity Index; procedure, shortened: as §3
[14] = Selectivity index, ratio of GI50 for human HCT116 cells to MIC90 for Mycobacterium tuberculosis H37Ra ATCC 25177 active stage; type: toxicity, cell-based, HCT-116; conditions: read-out: Selectivity Index; procedure, shortened: as §2
[15] = Selectivity index, ratio of GI50 for human HCT116 cells to MIC90 for Mycobacterium tuberculosis H37Ra ATCC 25177 dormant stage; type: toxicity, cell-based, HCT-116; conditions: read-out: Selectivity Index; procedure, shortened: as §3
[16] = Selectivity index, ratio of GI50 for human HCT116 cells to MIC90 for Mycobacterium bovis BCG ATCC 35743 active stage; type: toxicity, cell-based, HCT-116; conditions: read-out: Selectivity Index; procedure, shortened: as §2
[17] = Selectivity index, ratio of GI50 for human HCT116 cells to MIC90 for Mycobacterium bovis BCG ATCC 35743 dormant stage; type: toxicity, cell-based, HCT-116; conditions: read-out: Selectivity Index; procedure, shortened: as §3
[18] = Selectivity index, ratio of GI50 for human THP1 cells to MIC90 for Mycobacterium tuberculosis H37Ra ATCC 25177 active stage; type: toxicity, cell-based, THP-1; conditions: read-out: Selectivity Index; procedure, shortened: as §2
[19] = Selectivity index, ratio of GI50 for human THP1 cells to MIC90 for Mycobacterium tuberculosis H37Ra ATCC 25177 dormant stage; type: toxicity, cell-based, THP-1; conditions: read-out: Selectivity Index; procedure, shortened: as §3
[20] = Selectivity index, ratio of GI50 for human THP1 cells to MIC90 for Mycobacterium bovis BCG ATCC 35743 active stage; type: toxicity, cell-based, THP-1; conditions: read-out: Selectivity Index; procedure, shortened: as §2
[21] = Selectivity index, ratio of GI50 for human THP1 cells to MIC90 for Mycobacterium bovis BCG ATCC 35743 dormant stage; type: toxicity, cell-based, THP-1; conditions: read-out: Selectivity Index; procedure, shortened: as §3
Escherichia coli [22] = assay: Antibacterial activity against Escherichia coli; type: functional
Pseudomonas aeruginosa [23] = assay: Antibacterial activity against Pseudomonas aeruginosa; type: functional
Staphylococcus aureus [24] = assay: Antibacterial activity against Staphylococcus aureus; type: functional
Bacillus subtilis [25] = assay: Antibacterial activity against Bacillus subtilis; type: functional
Escherichia coli [26] = assay: Growth inhibition of Escherichia coli at 30 ug/ml; type: functional; conditions: read-out: GI
Escherichia coli [27] = assay: Growth inhibition of Escherichia coli at 10 ug/ml; type: functional; conditions: read-out: GI
Escherichia coli [28] = assay: Growth inhibition of Escherichia coli at 3 ug/ml; type: functional; conditions: read-out: GI
Procedure, shortened: (§4)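 Screened against Gram-negative E. coli and P. aeruginosa and Gram-positive S. aureus and B. subtilis. Compound was tested at 3 µg/ml, and the read-out is percent growth inhibition.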

Pseudomonas aeruginosa [29] = assay: Growth inhibition of Pseudomonas aeruginosa at 30 ug/ml; type: functional; conditions: read-out: GI
Pseudomonas aeruginosa [30] = assay: Growth inhibition of Pseudomonas aeruginosa at 10 ug/ml; type: functional; conditions: read-out: GI
Pseudomonas aeruginosa [31] = assay: Growth inhibition of Pseudomonas aeruginosa at 3 ug/ml; type: functional; conditions: read-out: GI; procedure, shortened: as §4
Staphylococcus aureus [32] = assay: Growth inhibition of Staphylococcus aureus at 30 ug/ml; type: functional; conditions: read-out: GI
Staphylococcus aureus [33] = assay: Growth inhibition of Staphylococcus aureus at 10 ug/ml; type: functional; conditions: read-out: GI
Staphylococcus aureus [34] = assay: Growth inhibition of Staphylococcus aureus at 3 ug/ml; type: functional; conditions: read-out: GI; procedure, shortened: as §4
Bacillus subtilis [35] = assay: Growth inhibition of Bacillus subtilis at 30 ug/ml; type: functional; conditions: read-out: GI
Bacillus subtilis [36] = assay: Growth inhibition of Bacillus subtilis at 10 ug/ml; type: functional; conditions: read-out: GI
Bacillus subtilis [37] = assay: Growth inhibition of Bacillus subtilis at 3 ug/ml; type: functional; conditions: read-out: GI; procedure, shortened: as §4

SMILES: COc1ccc(-c2csc(N/N=C(\C)c3sc(-c4ccccc4)nc3C)n2)cc1
- MIC90 [1]: 9.38 µg/mL (≈ 22.3 µM)
- MIC90 [2]: 12.3 µg/mL (≈ 29.3 µM)
- IC50 [3]: 0.078 µg/mL (≈ 0.185 µM)
- MIC90 [3]: 6.87 µg/mL (≈ 16.3 µM)
- IC50 [4]: 0.075 µg/mL (≈ 0.178 µM)
- MIC90 [4]: 7.15 µg/mL (≈ 17 µM)
- IC50 [5]: 2.43 µg/mL (≈ 5.78 µM)
- MIC90 [5]: 13.5 µg/mL (≈ 32.1 µM)
- IC50 [6]: 2.82 µg/mL (≈ 6.71 µM)
- MIC90 [6]: 14 µg/mL (≈ 33.3 µM)
- GI50 ([7]; THP1 cells): > 100 µg/mL
- GI90 ([7]; thp-1): > 100 µg/mL
- GI50 ([8]; MCF7 cells): > 100 µg/mL
- GI90 ([8]; mcf7): > 100 µg/mL
- GI50 ([9]; HCT116 cells): > 100 µg/mL
- GI90 ([9]; hct-116): > 100 µg/mL
- selectivity ratio [10]: 15
- selectivity ratio [11]: 14
- selectivity ratio [12]: 7
- selectivity ratio [13]: 7
- selectivity ratio [14]: 15
- selectivity ratio [15]: 14
- selectivity ratio [16]: 7
- selectivity ratio [17]: 7
- selectivity ratio [18]: 15
- selectivity ratio [19]: 14
- selectivity ratio [20]: 7
- selectivity ratio [21]: 7
- MIC (Escherichia coli [22]): > 30 µg/mL
- MIC (Pseudomonas aeruginosa [23]): > 30 µg/mL
- MIC (Staphylococcus aureus [24]): > 30 µg/mL
- MIC (Bacillus subtilis [25]): > 30 µg/mL
- inhibition of growth at 30 µg/mL (Escherichia coli [26]): 84.6%
- inhibition of growth at 10 µg/mL (Escherichia coli [27]): 71.1%
- inhibition of growth at 3 µg/mL (Escherichia coli [28]): 52.1%
- inhibition of growth at 30 µg/mL (Pseudomonas aeruginosa [29]): 85%
- inhibition of growth at 10 µg/mL (Pseudomonas aeruginosa [30]): 69.9%
- inhibition of growth at 3 µg/mL (Pseudomonas aeruginosa [31]): 48.7%
- inhibition of growth at 30 µg/mL (Staphylococcus aureus [32]): 83.7%
- inhibition of growth at 10 µg/mL (Staphylococcus aureus [33]): 69.2%
- inhibition of growth at 3 µg/mL (Staphylococcus aureus [34]): 48.8%
- inhibition of growth at 30 µg/mL (Bacillus subtilis [35]): 82.5%
- inhibition of growth at 10 µg/mL (Bacillus subtilis [36]): 66.8%
- inhibition of growth at 3 µg/mL (Bacillus subtilis [37]): 44.9%
